Measurements reported in ChEMBL document CHEMBL1138555, “N-acylated and N,N'-diacylated imidazolidine-2-thione derivatives and N,N'-diacylated tetrahydropyrimidine-2(1H)-thione analogues: synthesis and antiproliferative activity” (Eur J Med Chem, 2009).

What was measured:
NCI-H460 = assay: Growth inhibition of human NCI-H460 cells after 48 hrs by sulforhodamine B assay; format: functional; details: NCI-H460, 48 h
Outline: (§1)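 NCI screen panel. Five 10-fold concentrations from 10^-4 to 10^-8 M. Exposure for the last 48 h of a 72 h incubation. Growth estimated by sulforhodamine B protein assay. GI50 is the concentration giving 50% growth inhibition. Where that level was not reached or was exceeded, the value is given as above or below the highest or lowest concentration tested.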

MDA-MB-435 = assay: Growth inhibition of human MDA-MB-435 cells after 48 hrs by sulforhodamine B assay; format: functional; details: MDA-MB-435, 48 h; outline: as §1
HL-60(TB) = assay: Growth inhibition of human HL-60(TB) cells after 48 hrs by sulforhodamine B assay; format: functional; details: HL-60, 48 h
Outline: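 NCI 60-cell-line screen protocol: cells exposed to compound at five 10-fold dilutions from 10^-4 to 10^-8 M for the last 48 h of a 72 h incubation. Sulforhodamine B protein assay estimated viability/growth. GI50 (50% growth inhibition) derived; where not reached or exceeded, reported as greater or less than the highest or lowest concentration tested.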

OVCAR-8 = assay: Growth inhibition of human OVCAR8 cells after 48 hrs by sulforhodamine B assay; format: functional; details: OVCAR-8, 48 h; outline: as §1
Malme-3M = assay: Growth inhibition of human MALME-3M cells after 48 hrs by sulforhodamine B assay; format: functional; outline: as §1
KM12 = assay: Growth inhibition of human KM12 cells after 48 hrs by sulforhodamine B assay; format: functional; details: KM12, 48 h; outline: as §1
RXF 393 = assay: Growth inhibition of human RXF393 cells after 48 hrs by sulforhodamine B assay; format: functional; details: RXF 393, 48 h; outline: as §1
SF-295 = assay: Growth inhibition of human SF295 cells after 48 hrs by sulforhodamine B assay; format: functional; details: SF-295, 48 h; outline: as §1
NCI-H322M = assay: Growth inhibition of human NCI-H322M cells after 48 hrs by sulforhodamine B assay; format: functional; outline: as §1
M14 = assay: Growth inhibition of human M14 cells after 48 hrs by sulforhodamine B assay; format: functional; details: M14, 48 h; outline: as §1
LOX IMVI = assay: Growth inhibition of human LOXIMVI cells after 48 hrs by sulforhodamine B assay; format: functional; outline: as §1
MDA-MB-231 = assay: Growth inhibition of human MDA-MB-231 cells after 48 hrs by sulforhodamine B assay; format: functional; details: MDA-MB-231, 48 h; outline: as §1
786-0 = assay: Growth inhibition of human 786-0 cells after 48 hrs by sulforhodamine B assay; format: functional; details: 786-0, 48 h; outline: as §1
CAKI-1 = assay: Growth inhibition of human Caki1 cells after 48 hrs by sulforhodamine B assay; format: functional; details: CAKI-1, 48 h; outline: as §1
UACC-257 = assay: Growth inhibition of human UACC257 cells after 48 hrs by sulforhodamine B assay; format: functional; details: UACC-257, 48 h
Outline: (§2)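 NCI in vitro panel screen. Compounds tested at five 10-fold dilutions, 10^-4 to 10^-8 M. Cells in 96-well plates were exposed for the last 48 h of a 72 h incubation. Viability/growth was read by sulforhodamine B protein assay. GI50 is the concentration giving 50% growth inhibition. Values beyond the tested range are reported as greater or less than the maximum or minimum concentration.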

A549 = assay: Growth inhibition of human A549 cells after 48 hrs by sulforhodamine B assay; format: functional; details: A549, 48 h; outline: as §1
BT-549 = assay: Growth inhibition of human BT549 cells after 48 hrs by sulforhodamine B assay; format: functional; details: BT-549, 48 h; outline: as §1
HOP-92 = assay: Growth inhibition of human HOP92 cells after 48 hrs by sulforhodamine B assay; format: functional; details: HOP-92, 48 h; outline: as §1
HT-29 = assay: Growth inhibition of human HT-29 cells after 48 hrs by sulforhodamine B assay; format: functional; details: HT-29, 48 h; outline: as §1
SNB-75 = assay: Growth inhibition of human SNB75 cells after 48 hrs by sulforhodamine B assay; format: functional; details: SNB-75, 48 h; outline: as §2
U-251 = assay: Growth inhibition of human U251 cells after 48 hrs by sulforhodamine B assay; format: functional; details: U-251, 48 h; outline: as §2
MT4 = assay: Antiproliferative activity against human MT4 cells assessed as reduction of growth by MTT assay; format: functional, cell-based
Outline: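 MT-4 lymphoblastoid T cells (ATCC) in RPMI 1640 with 10% FCS, penicillin/streptomycin, checked for mycoplasma. 1 × 10⁴ mock-infected cells per well with serial dilutions from a 100 mM DMSO stock. Incubated 4 days at 37 °C, viable cells counted by MTT. IC50 versus untreated controls by linear regression. Mean of three separate experiments.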

[1] = Growth inhibition of human […] cells after 48 hrs by sulforhodamine B assay; format: functional; outline: as §1
SNB-19 = assay: Growth inhibition of human SNB19 cells after 48 hrs by sulforhodamine B assay; format: functional; details: SNB-19, 48 h; outline: as §2
TK-10 = assay: Growth inhibition of human TK10 cells after 48 hrs by sulforhodamine B assay; format: functional; details: TK-10, 48 h; outline: as §2
SR = assay: Growth inhibition of human SR cells after 48 hrs by sulforhodamine B assay; format: functional; outline: as §2
SF-268 = assay: Growth inhibition of human SF268 cells after 48 hrs by sulforhodamine B assay; format: functional; details: SF-268, 48 h; outline: as §1
DU-145 = assay: Growth inhibition of human DU145 cells after 48 hrs by sulforhodamine B assay; format: functional; details: DU-145, 48 h; outline: as §1
HCT-15 = assay: Growth inhibition of human HCT15 cells after 48 hrs by sulforhodamine B assay; format: functional; details: HCT-15, 48 h; outline: as §1
SK-OV-3 = assay: Growth inhibition of human SKOV3 cells after 48 hrs by sulforhodamine B assay; format: functional; details: SK-OV-3, 48 h; outline: as §1
OVCAR-3 = assay: Growth inhibition of human OVCAR-3 cells after 48 hrs by sulforhodamine B assay; format: functional; details: OVCAR-3, 48 h; outline: as §1
UACC-62 = assay: Growth inhibition of human UACC62 cells after 48 hrs by sulforhodamine B assay; format: functional; details: UACC-62, 48 h; outline: as §2
SK-MEL-28 = assay: Growth inhibition of human SK-MEL-28 cells after 48 hrs by sulforhodamine B assay; format: functional; details: SK-MEL-28, 48 h; outline: as §1
T47D = assay: Growth inhibition of human T47D cells after 48 hrs by sulforhodamine B assay; format: functional; outline: as §2
IGROV-1 = assay: Growth inhibition of human IGROV1 cells after 48 hrs by sulforhodamine B assay; format: functional; details: IGROV-1, 48 h; outline: as §1
SN12C = assay: Growth inhibition of human SN12C cells after 48 hrs by sulforhodamine B assay; format: functional; outline: as §2
EKVX = assay: Growth inhibition of human EKVX cells after 48 hrs by sulforhodamine B assay; format: functional; outline: as §1
HOP-62 = assay: Growth inhibition of human HOP62 cells after 48 hrs by sulforhodamine B assay; format: functional; details: HOP-62, 48 h; outline: as §1
K562 = assay: Growth inhibition of human K562 cells after 48 hrs by sulforhodamine B assay; format: functional; details: K562, 48 h; outline: as §1
OVCAR-4 = assay: Growth inhibition of human OVCAR4 cells after 48 hrs by sulforhodamine B assay; format: functional; details: OVCAR-4, 48 h; outline: as §1
SK-MEL-5 = assay: Growth inhibition of human SK-MEL-5 cells after 48 hrs by sulforhodamine B assay; format: functional; details: SK-MEL-5, 48 h; outline: as §1
NCI-H23 = assay: Growth inhibition of human NCI-H23 cells after 48 hrs by sulforhodamine B assay; format: functional; details: NCI-H23, 48 h; outline: as §1
SW-620 = assay: Growth inhibition of human SW620 cells after 48 hrs by sulforhodamine B assay; format: functional; details: SW-620, 48 h; outline: as §2
ACHN = assay: Growth inhibition of human ACHN cells after 48 hrs by sulforhodamine B assay; format: functional; outline: as §1
UO-31 = assay: Growth inhibition of human UO31 cells after 48 hrs by sulforhodamine B assay; format: functional; details: UO-31, 48 h; outline: as §2
PC-3 = assay: Growth inhibition of human PC3 cells after 48 hrs by sulforhodamine B assay; format: functional; details: PC-3, 48 h; outline: as §1
COLO 205 = assay: Growth inhibition of human COLO205 cells after 48 hrs by sulforhodamine B assay; format: functional; details: COLO 205, 48 h; outline: as §1
NCI/ADR-RES = assay: Growth inhibition of human NCI/ADR-RES cells after 48 hrs by sulforhodamine B assay; format: functional; outline: as §1
SK-MEL-2 = assay: Growth inhibition of human SK-MEL-2 cells after 48 hrs by sulforhodamine B assay; format: functional; details: SK-MEL-2, 48 h; outline: as §1
MOLT-4 = assay: Growth inhibition of human MOLT4 cells after 48 hrs by sulforhodamine B assay; format: functional; details: MOLT-4, 48 h; outline: as §1
HCT-116 = assay: Growth inhibition of human HCT116 cells after 48 hrs by sulforhodamine B assay; format: functional; details: HCT-116, 48 h; outline: as §1

`COC(=O)/C(C#N)=C/N1CCN(C(=O)c2ccco2)C1=S` showed a GI50 (NCI-H460) of 2.5 µM, a GI50 (MDA-MB-435) of 6.8 µM and a GI50 (HL-60(TB)) of 6.9 µM. It also gave a GI50 (OVCAR-8) of 15.5 µM, a GI50 (Malme-3M) of 32.7 µM and a GI50 (KM12) of 3.3 µM. For the same molecule, the GI50 (RXF 393) was 3.1 µM, the GI50 (SF-295) was 26 µM and the GI50 (NCI-H322M) was 14 µM. It also gave a GI50 (M14) of 6.4 µM, a GI50 (LOX IMVI) of 2.4 µM and a GI50 (MDA-MB-231) of 4.2 µM. It also gave a GI50 (786-0) of 6.3 µM, a GI50 (CAKI-1) of 3.4 µM and a GI50 (UACC-257) of 5.9 µM. The GI50 (A549) was 14.6 µM, the GI50 (BT-549) was 4.2 µM and the GI50 (HOP-92) was 14 µM. The GI50 (HT-29) was 12.2 µM, the GI50 (SNB-75) was 15.5 µM and the GI50 (U-251) was 6.8 µM. The IC50 (MT4) was 5 µM, the GI50 [1] was 3.3 µM and the GI50 (SNB-19) was 54.9 µM. For the same molecule, the GI50 (TK-10) was 3.6 µM, the GI50 (SR) was 2.1 µM and the GI50 (SF-268) was 4.8 µM. For the same molecule, the GI50 (DU-145) was 3.5 µM, the GI50 (HCT-15) was 3 µM and the GI50 (SK-OV-3) was 28.2 µM. It also gave a GI50 (OVCAR-3) of 4.9 µM, a GI50 (UACC-62) of 10.8 µM and a GI50 (SK-MEL-28) of 13 µM. For the same molecule, the GI50 (T47D) was 4.6 µM, the GI50 (IGROV-1) was 6.2 µM and the GI50 (SN12C) was 3.7 µM. The GI50 (EKVX) was 10.2 µM, the GI50 (HOP-62) was 22.3 µM and the GI50 (K562) was 3.7 µM. It also gave a GI50 (OVCAR-4) of 23.3 µM, a GI50 (SK-MEL-5) of 14.8 µM and a GI50 (NCI-H23) of 13.2 µM. It also gave a GI50 (SW-620) of 5.2 µM, a GI50 (ACHN) of 4.8 µM and a GI50 (UO-31) of 5.2 µM. The GI50 (PC-3) was 6.8 µM, the GI50 (COLO 205) was 31.7 µM and the GI50 (NCI/ADR-RES) was 24 µM. It also gave a GI50 (SK-MEL-2) of 2.9 µM, a GI50 (MOLT-4) of 7.4 µM and a GI50 (HCT-116) of 4 µM.
